# Assay outcomes from PubChem.
# GAA850 FXN act = activators of GAA850 frataxin (FXN) promoter; HEK293 lucGAA850 FXN promoter luciferase reporter, 24 h; percent of 10 µM SAHA response; activation, % at 6 µM; 360,000 tested, 0.56% active;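 active means activation above the average of all compounds screened plus 3 SD, cutoff fixed separately per campaign, cut at about 7.5% in these data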;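 further: 0% = DMSO wells and 100% = 10 µM SAHA wells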
# Hep lipid drop = hepatic lipid droplet formation modulation. 240,000 tested, 0.4% active. AID 1656. inhibition, % at 6.5 µM. AML12 mouse hepatocytes, oleate lipid droplets, BODIPY imaging;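 active means lipid droplet intensity inhibited by at least 50%, with more than 500 cells counted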
#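 Assay system: AML12 mouse liver cells | Compound: 6.5 µM single-point dosing | Schedule: Overnight exposure | Technique: Fluorescence imaging, 20x objective, two fields per well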
# proCasp7 act = counter-screen: procaspase-7 (human) activation; P55210; recombinant procaspase-7, Ac-DEVD-pNA absorbance 405 nm; D23A/D198A/D206A triple mutant, cannot self-cleave; scale: DMSO 0, 5 µM enzyme 100; activation, % at 8.5 µM; 330,000 tested, 0.093% active;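 active means percent activation above the screen-wide mean plus 3 SD, cut at about 25% in these data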
# Target sequence (P55210 whole entry D23A/D198A/D206A): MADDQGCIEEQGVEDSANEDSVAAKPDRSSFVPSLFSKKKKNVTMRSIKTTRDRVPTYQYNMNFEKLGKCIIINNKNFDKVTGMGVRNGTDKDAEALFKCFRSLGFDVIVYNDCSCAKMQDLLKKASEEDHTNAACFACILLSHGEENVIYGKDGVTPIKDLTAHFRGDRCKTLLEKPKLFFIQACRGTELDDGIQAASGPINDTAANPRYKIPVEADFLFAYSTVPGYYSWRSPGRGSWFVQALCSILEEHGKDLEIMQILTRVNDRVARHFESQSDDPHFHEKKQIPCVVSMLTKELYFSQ
#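 System: Uncleavable procaspase-7 mutant enzyme; Amount: 2 µM procaspase-7 mutant as dispensed; Schedule: 1 h compound preincubation, 2 h substrate cleavage, 25 °C; Measured by: 405 nm absorbance of p-nitroaniline; Evaluation: percent activation from buffer-corrected 0–120 min absorbance change; Control set: low DMSO alone, high DMSO plus 5 µM PC-7.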
# proCasp3 act = procaspase-3 (human) activation. activation, % at 8.5 µM. P42574. 330,000 tested, 0.11% active. recombinant procaspase-3 D3A, Ac-DEVD-pNA absorbance 405 nm;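 active means activation above the mean of all tested compounds plus 3 SD, cut at about 21% in these data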;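 further: 0% = DMSO alone and 100% = DMSO wells spiked with extra 5 µM PC-3 D3A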
#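 Compound: 8.5 µM single point, 0.8% DMSO / Material: Autoprocessing-dead procaspase-3 D3A mutant enzyme / Timing: 1 h preincubation plus 2 h reaction at 25 °C / Medium: Zinc-free HEPES/NaCl buffer with 0.01% Triton X-100 at pH 7.4 / Technique: 405 nm absorbance of p-nitroaniline, reads at 0 and 120 min / Repeats: one well per compound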
# pCIP destab = p/CIP protein destabilization; Q05BA5; F442A p/CIP-EGFP cells, EGFP fluorescence, 16 h; decrease of EGFP signal, % at 10 µM; 290,000 tested, 0.01% active; AID 1984;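 active means EGFP signal decrease of at least 30% at 10 µM or well 3 SD below plate mean, unless failing retest; inactive means the rest, including hits failing retest or dose response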
# Rce1 inhib = yeast Ras-converting enzyme inhibition; Q03530; yeast membranes, quenched prenylated peptide cleavage fluorescence; calls only; 290,000 tested, 0.27% active;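 active means fall in fluorescence gain of 50% or more versus controls, with final raw signal at or below 3038400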;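 further: plate controls were neutral control wells for no effect and wells lacking membranes for full effect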
# GAA30 counter = activates GAA30 frataxin promoter, counter-screen for GAA850 activators; shares compounds with GAA850 FXN act; HEK293 lucGAA30 FXN promoter luciferase, 24 h; DMSO = 0%, 5 µM ipriflavone = 100%; activation, % at 6 µM; 1,900 tested, 66% active;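 active means mean activation above the mean of solvent-only control wells plus 3 SD, cut at about 22% in these data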;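 further: counterscreen of GAA850 promoter hits where activity marks nonselective or luminescence artifacts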
# GAA850 confirm = GAA850 FXN promoter activation confirmation; shares compounds with GAA850 FXN act; HEK293 lucGAA850 FXN promoter luciferase reporter, 24 h; 100% = activation by SAHA; activation, % at 6 µM; 1,900 tested, 86% active; AID 588351;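 active means mean activation above a set limit taken from the primary screen, cut at about 8% in these data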;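 further: 0% = DMSO wells and 100% = 10 µM SAHA wells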
# * hit, by the source's call; i = inactive; . = no result given. An excerpt weighted towards active compounds, which were near 1.2% of everything screened.
SMILES,GAA850 FXN act,Hep lipid drop,proCasp7 act,proCasp3 act,pCIP destab,Rce1 inhib,GAA30 counter,GAA850 confirm
CC(C)Oc1ccc(F)cc1-c1cc(C(=O)Nc2ccc(C(C)(C)C)cc2)[nH]n1,2.4,.,.,.,.,.,.,.
COc1ccc(Oc2cc(Cl)nc(N)n2)cc1,0.3,15.3,-4.9,7.3,2.0,i,.,.
O=C(Oc1c(CN2CCOCC2)cc(Cl)c2cccnc12)c1cccs1,-0.6,9.0,-8.8,8.0,8.9,i,.,.
Nc1nc(N)nc(-c2cc(O)ccc2O)n1,-6.9,.,-2.1,-4.0,.,.,.,.
COc1cc(OC)nc(Nc2nc(C(N)c3ccccc3)cs2)n1 (centres undefined),-3.1,.,.,.,.,.,.,.
O=C(NCc1cccs1)c1ccc(N2CCCCC2)nc1,7.7*,6.9,-0.6,5.2,-3.9,i,85.6*,29.9*
Cc1cc(C)n2nc(C(=O)OCC(=O)NCc3ccc(F)cc3)nc2n1,1.5,.,5.8,3.0,.,.,.,.
Cc1cc(C(F)(F)F)c(C#N)c(SCC(=O)Nc2nc3ccccc3s2)n1,-8.1,0.2,-8.0,-3.1,-17.5,i,.,.
Clc1ccc(-c2nnc(-c3ccco3)o2)cc1,11.6*,.,-2.0,-0.4,4.4,i,107.9*,40.7*
C=CCN(Cc1ccc(OC)c(OC)c1)C(=O)c1cc2cc(F)ccc2[nH]1,12.6*,0.0,-5.2,2.8,6.3,i,27.1*,16.1*
O=C(/C=C/Sc1ccccc1)c1ccc(Cl)cc1,11.6*,-29.6,-4.4,-0.8,-1.9,i,86.3*,58.5*
C[n+]1c2cc(N)ccc2cc2ccc(N)cc21,20.0*,.,.,.,.,.,16.0,137.7*
Cc1nc(NC(=O)c2oc3ccccc3c2C)sc1C(=O)N(C)C,7.8*,1.1,1.9,5.0,-4.7,i,112.0*,36.3*
CCN(CC)CCNc1nc2c(c(=O)[nH]c(=O)n2C)n1CC(O)COc1ccc(Cl)cc1Cl (centres undefined),0.9,.,8.1,6.2,-9.5,i,.,.
CC1(C)C(=O)NCCN1C(=O)CCC(=O)O,7.9*,-1.1,16.9,2.1,-9.9,i,15.7,5.4
O=C(Cn1ncc(Cl)c(Cl)c1=O)N1CCN(S(=O)(=O)c2ccc3ccccc3c2)CC1,9.7*,-3.7,-3.6,0.3,-16.0,i,-63.0,16.4*
COc1cc(CC(=O)NCC(C)(C)N2CCOCC2)cc(OC)c1OC,0.5,-2.1,0.1,-3.8,-2.9,.,.,.
CN(C)c1ccc(-c2csc(C(O)c3cccc(Cl)c3)n2)cc1 (centres undefined),1.4,.,.,.,.,.,.,.
O=C(Oc1c(CN2CCOCC2)cc(Cl)c2cccnc12)c1ccccc1Cl,12.9*,3.2,-11.8,-2.7,14.0,i,3.4,19.4*
COc1ccnc(Oc2ccc3ccccc3c2)c1C#N,8.2*,.,-3.3,5.1,-0.5,i,82.3*,24.9*
Cc1nc2c(OCc3ccc(OC(F)F)cc3)cccn2c1N(C)C(=O)CCC1CCCC1,0.6,.,.,.,.,.,.,.
C[C@@]12C(=O)N(c3cccc(F)c3)C(=O)N1[C@H](c1ccc(Cl)cc1)[C@@H]1C(=O)N(C3CCCCC3)C(=O)[C@@H]12,11.2*,.,-3.9,-1.1,.,i,7.6,5.3
O=C(COC(=O)c1cc[n+]([O-])cc1)Nc1ccc(SC(F)F)cc1,0.6,-22.9,0.1,0.9,-0.3,i,.,.
